Results reported in ChEMBL document CHEMBL1143683, “Arylthioindole inhibitors of tubulin polymerization. 3. Biological evaluation, structure-activity relationships and molecular modeling studies” (J Med Chem, 2007).
Activity calls are given as the source filed them. The rule behind the calls is not given here.

How the values were obtained:
Tubulin (Homo sapiens) = Tubulin (Homo sapiens) (UniProt P68371+Q9H4B7+P0DPH7+P68366+Q13509+Q71U36+P04350+Q3ZCM7+P07437+P68363+Q9BQE3+Q6PEY2+Q13885+Q9BVA1+Q9BUF5); experiment: Inhibition of [3H]colchicine binding to tubulin at 5 uM; format: protein-complex assay
MCF7 = experiment: Growth inhibition of human MCF7 cells after 48 hrs; format: functional, cell-based; details: MCF7, 48 h
Tubulin [1] = experiment: Displacement of MTC from tubulin; format: protein-complex assay, Homo sapiens
Tubulin [2] = experiment: Inhibition of tubulin polymerization; format: protein-complex assay, Homo sapiens
In short: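 Tubulin at 10 µM in 0.8 M monosodium glutamate pH 6.6 with varying drug, preincubated 15 min at 30 °C, then chilled on ice. Assembly started with 0.4 mM GTP and followed as turbidity at 350 nm for 20 min at 30 °C. IC50 taken from the extent of assembly.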

HeLa [3] = experiment: Induction of apoptosis in HeLa cells assessed as PARP1 ceavage at 100 uM; format: functional, cell-based; details: Homo sapiens
In short: (§1)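 HeLa cells given 10 µM for 24 h, or 100 µM for 3 h followed by 24 h recovery. Total extracts from 2.5 × 10⁶ cells analysed by western blot with anti-PARP-1 mAb C-2-10 and an HRP anti-mouse secondary, ECL detection. PARP-1 proteolysis taken as the marker of caspase activation.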

HeLa [4] = experiment: Cell cycle arrest in HeLa cells assessed as accumulation at S phase at 10 uM after 24 hrs with further incubation in drug free medium for 24 hrs; format: functional, Homo sapiens
In short: (§2)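 HeLa cells in DMEM with 10% FCS, 37 °C, 5% CO2. Subconfluent cells trypsinized, seeded at 2.5 × 10⁵ cells/mL and exposed to 10 µM for 24 h (0.1% DMSO in parallel samples). Harvested either at once or after another 24 h in drug-free medium. Ethanol-fixed, stained with propidium iodide plus RNase A, ≥10 000 cells flow-analysed. Values are % of cells per phase; one typical experiment.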

HeLa [5] = experiment: Cell cycle arrest in HeLa cells assessed as accumulation of A0 sub-G1 DNA content at 10 uM after 24 hrs; format: functional, Homo sapiens; in short: as §2
HeLa [6] = experiment: Cell cycle arrest in HeLa cells assessed as accumulation at >4C phase at 10 uM after 24 hrs; format: functional, Homo sapiens; in short: as §2
HeLa [7] = experiment: Cell cycle arrest in HeLa cells assessed as accumulation at S phase at 10 uM after 24 hrs; format: functional, Homo sapiens; in short: as §2
HeLa [8] = experiment: Induction of apoptosis in HeLa cells assessed as PARP1 ceavage at 10 uM; format: functional, cell-based; details: Homo sapiens; in short: as §1
HeLa [9] = experiment: Cell cycle arrets in HeLa cells assessed as accumulation at G1 phase at 10 uM for 24 hrs with further incubation in drug free medium for 24 hrs; format: functional, Homo sapiens; in short: as §2
HeLa [10] = experiment: Cell cycle arrest in HeLa cells assessed as accumulation at >4C phase at 10 uM after 24 hrs with furthur incubation in drug free medium for 24 hrs; format: functional, Homo sapiens; in short: as §2
HeLa [11] = experiment: Cell cycle arrest in HeLa cells assessed as accumulation at G2/M phase at 10 uM after 24 hrs with furthur incubation in drug free medium for 24 hrs; format: functional, Homo sapiens; in short: as §2
HeLa [12] = experiment: Cell cycle arrets in HeLa cells assessed as accumulation at G1 phase at 10 uM after 24 hrs; format: functional, Homo sapiens; in short: as §2
HeLa [13] = experiment: Cell cycle arrest in HeLa cells assessed as accumulation of A0 sub-G1 DNA content at 10 uM after 24 hrs with further incubation in drug free medium for 24 hrs; format: functional, Homo sapiens; in short: as §2
HeLa [14] = experiment: Cell cycle arrest in HeLa cells assessed as accumulation at G2/M phase at 10 uM after 24 hrs; format: functional, Homo sapiens; in short: as §2

## COc1cc(Sc2c(C)[nH]c3ccccc23)cc(OC)c1OC
Tubulin (Homo sapiens)
  inhibition: 61%
MCF7
  IC50: 46 nM
Tubulin [1]
  Ka: 5.5e+06 M⁻¹
Tubulin [2]
  IC50: 6800 nM

## COc1ccc(-c2ccc(OC)c(=O)cc2)c(OC)c1OC
Tubulin [1]
  Ka: 470000 M⁻¹

## COc1ccccc1Sc1c[nH]c2ccc(Cl)cc12
MCF7
  IC50: > 2500 nM
Tubulin [2]
  IC50: 11000 nM

## COc1cc([C@@H]2c3cc4c(cc3[C@@H](O[C@@H]3O[C@@H]5CO[C@@H](C)O[C@H]5[C@H](O)[C@H]3O)[C@H]3COC(=O)[C@H]23)OCO4)cc(OC)c1O
HeLa [3]
  Activity: Active

## COc1ccc(/C=C\c2cc(OC)c(OC)c(OC)c2)cc1O [COMBRETASTATIN A4]
MCF7
  IC50: 17 nM

## COc1cc(Sc2c[nH]c3ccc(Cl)cc23)cc(OC)c1OC
Tubulin (Homo sapiens)
  inhibition: 51%
MCF7
  IC50: 77 nM
Tubulin [1]
  Ka: 810000 M⁻¹
Tubulin [2]
  IC50: 2600 nM

## COC(=O)c1[nH]c2ccc(Cl)cc2c1Sc1cc(OC)c(OC)c(OC)c1
Tubulin [1]
  Ka: 1.3e+06 M⁻¹

## COc1cc(Sc2c[nH]c3ccc(Br)cc23)cc(OC)c1OC
Tubulin (Homo sapiens)
  inhibition: 65%
HeLa [4]
  Activity: 10.5%
HeLa [5]
  Activity: 6.5%
HeLa [6]
  Activity: 4.2%
HeLa [7]
  Activity: 8.9%
HeLa [8]
  Activity: inactive
HeLa [9]
  Activity: 3.5%
HeLa [10]
  Activity: 26%
MCF7
  IC50: 43 nM
HeLa [11]
  Activity: 53.1%
HeLa [12]
  Activity: 1.8%
Tubulin [1]
  Ka: 2.76e+06 M⁻¹
HeLa [13]
  Activity: 4.5%
HeLa [14]
  Activity: 56.1%
Tubulin [2]
  IC50: 1600 nM

## COc1cc(Sc2c(C)[nH]c3ccc(Cl)cc23)cc(OC)c1OC
Tubulin (Homo sapiens)
  inhibition: 59%
MCF7
  IC50: 82 nM
Tubulin [1]
  Ka: 2.07e+06 M⁻¹
Tubulin [2]
  IC50: 2700 nM

## COc1cc(Sc2c[nH]c3ccccc23)cc(OC)c1OC
Tubulin (Homo sapiens)
  inhibition: 68%
MCF7
  IC50: 34 nM
Tubulin [1]
  Ka: 5.21e+06 M⁻¹
Tubulin [2]
  IC50: 2600 nM

## COc1cc(Sc2c[nH]c3ccc(F)cc23)cc(OC)c1OC
Tubulin (Homo sapiens)
  inhibition: 39%
MCF7
  IC50: 160 nM
Tubulin [2]
  IC50: 3300 nM

## COc1cc(Sc2c[nH]c3ccc(I)cc23)cc(OC)c1OC
Tubulin (Homo sapiens)
  inhibition: 61%
MCF7
  IC50: 68 nM
Tubulin [1]
  Ka: 2.31e+06 M⁻¹
Tubulin [2]
  IC50: 2700 nM

## COc1ccc2[nH]c(C)c(Sc3cc(OC)c(OC)c(OC)c3)c2c1
Tubulin (Homo sapiens)
  inhibition: 69%
MCF7
  IC50: 18 nM
Tubulin [1]
  Ka: 6.38e+06 M⁻¹
Tubulin [2]
  IC50: 3300 nM

## COc1cc(Sc2c[nH]c3ccc(N)cc23)cc(OC)c1OC
MCF7
  IC50: 260 nM
Tubulin [2]
  IC50: 13000 nM

## Cc1cc(C)cc(Sc2c[nH]c3ccc(Cl)cc23)c1
Tubulin (Homo sapiens)
  inhibition: 33%
MCF7
  IC50: 1200 nM
Tubulin [2]
  IC50: 9400 nM

## COC(=O)c1[nH]c2ccccc2c1Sc1cc(OC)c(OC)c(OC)c1
Tubulin [1]
  Ka: 570000 M⁻¹

## COc1cc(Sc2c[nH]c3ccc([N+](=O)[O-])cc23)cc(OC)c1OC
MCF7
  IC50: 560 nM
Tubulin [2]
  IC50: 16000 nM

## COc1cc(Sc2c[nH]c3ccc(OC(C)C)cc23)cc(OC)c1OC
MCF7
  IC50: 1500 nM
Tubulin [2]
  IC50: 19000 nM

## COc1cc(Sc2c[nH]c3ccc(C)cc23)cc(OC)c1OC
Tubulin (Homo sapiens)
  inhibition: 56%
MCF7
  IC50: 16 nM
Tubulin [1]
  Ka: 1.96e+06 M⁻¹
Tubulin [2]
  IC50: 2700 nM

## COc1cc(Sc2c[nH]c3ccc(OCCO)cc23)cc(OC)c1OC
Tubulin (Homo sapiens)
  inhibition: 31%
MCF7
  IC50: 95 nM
Tubulin [2]
  IC50: 6800 nM

## CCOc1ccc2[nH]cc(Sc3cc(OC)c(OC)c(OC)c3)c2c1
Tubulin (Homo sapiens)
  inhibition: 76%
MCF7
  IC50: 16 nM
Tubulin [2]
  IC50: 2100 nM

## COc1ccc2[nH]cc(Sc3cc(OC)c(OC)c(OC)c3)c2c1
Tubulin (Homo sapiens)
  inhibition: 61%
MCF7
  IC50: 22 nM
Tubulin [1]
  Ka: 3.05e+06 M⁻¹
Tubulin [2]
  IC50: 4100 nM

## COc1cc(Sc2c[nH]c3ccc(OCCOCc4ccccc4)cc23)cc(OC)c1OC
MCF7
  IC50: 260 nM
Tubulin [2]
  IC50: > 40000 nM

## COc1cc(Sc2c[nH]c3ccc(O)cc23)cc(OC)c1OC
Tubulin (Homo sapiens)
  inhibition: 26%
MCF7
  IC50: 190 nM
Tubulin [2]
  IC50: 6300 nM
